Data set [1] concerns the target T1, Phosphatidylinositol 4,5-bisphosphate 3-kinase catalytic subunit delta isoform (Homo sapiens, UniProt O00329).
T1 sequence (O00329 whole entry): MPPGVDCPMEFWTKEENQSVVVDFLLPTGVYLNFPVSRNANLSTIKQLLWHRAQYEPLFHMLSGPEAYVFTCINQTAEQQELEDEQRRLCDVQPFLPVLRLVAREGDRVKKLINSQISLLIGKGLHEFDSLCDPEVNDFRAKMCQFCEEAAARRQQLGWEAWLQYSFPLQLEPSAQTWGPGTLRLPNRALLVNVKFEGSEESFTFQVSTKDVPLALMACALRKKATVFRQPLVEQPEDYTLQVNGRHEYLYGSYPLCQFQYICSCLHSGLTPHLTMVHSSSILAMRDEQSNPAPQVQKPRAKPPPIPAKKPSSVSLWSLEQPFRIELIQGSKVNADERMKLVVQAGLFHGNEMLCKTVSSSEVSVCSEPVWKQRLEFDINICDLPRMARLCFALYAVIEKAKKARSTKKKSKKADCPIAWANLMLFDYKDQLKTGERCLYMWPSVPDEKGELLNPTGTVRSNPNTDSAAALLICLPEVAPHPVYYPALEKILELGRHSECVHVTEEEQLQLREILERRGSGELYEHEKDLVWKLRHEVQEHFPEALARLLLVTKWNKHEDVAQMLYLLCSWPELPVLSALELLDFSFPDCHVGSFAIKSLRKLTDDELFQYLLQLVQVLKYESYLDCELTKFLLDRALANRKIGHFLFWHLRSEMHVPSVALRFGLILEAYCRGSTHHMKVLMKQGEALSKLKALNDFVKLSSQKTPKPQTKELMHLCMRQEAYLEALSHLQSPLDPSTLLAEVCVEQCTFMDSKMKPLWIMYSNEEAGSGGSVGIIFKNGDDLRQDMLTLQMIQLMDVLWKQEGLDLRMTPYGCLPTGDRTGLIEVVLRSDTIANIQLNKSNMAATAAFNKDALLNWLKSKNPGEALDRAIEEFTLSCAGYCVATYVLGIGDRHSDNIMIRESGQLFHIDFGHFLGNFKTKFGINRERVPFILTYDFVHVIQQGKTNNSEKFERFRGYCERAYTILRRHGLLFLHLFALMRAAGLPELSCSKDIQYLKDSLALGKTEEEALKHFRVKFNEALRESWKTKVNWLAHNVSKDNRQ
Briefly: Inhibition of human PI3Kdelta by TR-FRET based Adapta assay. On the technique in general: In TR-FRET formats the signal depends on donor and acceptor labels being close together.

Data set [2] has as its system Spleen. Briefly: Effect in JAK2V6175 transgenic myelofibrosis C57BL/6 mouse spleen assessed as reduction in ERK1/2 phosphorylation at 325 mg/kg, po administered daily for 5 days by flow cytometry analysis. Particulars: time 5.0 day. A general note: In flow cytometry, cells or beads pass a laser one at a time.
The target in data set [3] is Phosphatidylinositol 4,5-bisphosphate 3-kinase catalytic subunit gamma isoform (Homo sapiens, UniProt P48736). The experiment in a line: Inhibition of human PI3Kgamma by TR-FRET based Adapta assay.
Data set [4] concerns A-375. The experiment in a line: Antiproliferative activity against human A-375 cells assessed as reduction in cell viability measured after 72 hrs by CellTiter-Fluor cell viability assay. The data set is classed as functional, cell-based. Particulars: A-375, 72 h. The gist of the method: (§1)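 Cells grown in DMEM or RPMI 1640 with 10% FBS (20% for SET-2), 37 °C, 5% CO₂. About 500–1,000 cells/well seeded and incubated 24 h, then exposed to final concentrations of 0.1–20 μM for 72 h. Viability read by fluorescence (CellTiter-Fluor). IC₅₀ calculated from 3 independent experiments in duplicate wells, reported as mean ± SEM.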

Data set [5] in a line: Drug concentration in JAK2V6175 transgenic myelofibrosis C57BL/6 mouse blood at 325 mg/kg, po measured after 4 hrs by LC-MS/MS analysis. The note with it: whole blood, read-out: Ct. The data set is classed as ADME, organism-based. The gist of the method: (§2)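 Mice received a single oral dose of 325 mg/kg (n=4 per compound). Blood, spleen and bone marrow taken about 4 h later and homogenized. Extracts centrifuged at 10,000 × g and separated by reverse-phase C18 UPLC (0.1% formic acid water/acetonitrile gradient). Parent and metabolites quantified by MRM LC-MS/MS against internal-standard calibration (0.02–160 ng/mL, r² ≥ 0.99). Synthesized metabolite standards used for confirmation. Levels given as ng/g, mean ± SEM.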

The test system of data set [6] is D54 cell line. The experiment in a line: Antiproliferative activity against human D54 cells assessed as reduction in cell viability measured after 72 hrs by CellTiter-Fluor cell viability assay. The data set is classed as functional, cell-based. Particulars: D54, 72 h. The gist of the method: as §1
A short description of data set [7]: Drug metabolism in JAK2V6175 transgenic myelofibrosis C57BL/6 mouse blood at 325 mg/kg, po assessed as metabolite formation measured after 4 hrs by LC-MS/MS analysis. The data set is classed as ADME, organism-based. The note with it: in vivo. The gist of the method: as §2
In data set [8] the test system is SET-2. Briefly: Antiproliferative activity against human SET-2 cells assessed as reduction in cell viability measured after 72 hrs by CellTiter-Fluor cell viability assay. The data set is classed as functional, cell-based. The note with it: SET-2, 72 h. A digest of the protocol:
as §1

For data set [9], the target named is Phosphatidylinositol 4,5-bisphosphate 3-kinase catalytic subunit beta isoform (Homo sapiens, UniProt P42338). Briefly: Inhibition of human PI3Kbeta by TR-FRET based Adapta assay.
Data set [10] concerns D54 cell line. The experiment in a line: Inhibition of ERK phosphorylation in human D-54 cells assessed as change in phosphorylated ERK level at 10 uM for 30 minutes in presence of PDGF by western blot analysis relative to control. The data set is classed as cell-based. More on the design: scale not given: the % may be the effect or the level left. A digest of the protocol:
(§3)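 A375 and D54 cells grown in DMEM with 10% FBS; SET-2 in RPMI with 20% FBS. Cells treated 30 min at 10 μM; A375 and D54 also received PDGF 50 ng/ml, which was omitted for SET-2. Cells lysed in RIPA with protease and phosphatase inhibitors, then SDS-PAGE/western blot for pAKT S473, pERK1/2 T202/Y204, total AKT and total ERK. Densitometry of phospho signal normalized to total protein, expressed as % of control. 3 independent experiments, mean ± SEM.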
Background: A western blot detects proteins with antibodies after separation by electrophoresis.

Data set [11] deals with Dual specificity mitogen-activated protein kinase kinase 1 (Homo sapiens, UniProt Q02750). The experiment in a line: Inhibition of human MEK-1 by Lanthascreen TR-FRET assay.
The test system of data set [12] is Mus musculus. Briefly: Antitumor activity against JAK2V6175 transgenic myelofibrosis C57BL/6 mouse cancer model assessed as reduction in spleen volume at 325 mg/kg, po administered daily for 4 days by magnetic resonance imaging analysis. The note with it: time 4.0 day. It is filed as functional, organism-based. The gist of the method:
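Lethally irradiated C57BL/6 female recipients received 5 million mixed bone marrow cells (Mx1-Cre; JAK2V617F donor with WT, 1:9) and polyI:C twice 2 weeks after transplant. 325 mg/kg by oral gavage daily. Spleen volume by anatomic MRI at 7T after 4 days. Vehicle n=5, treated n=4; mean ± s.d., Welch's t-test.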

The subject of data set [13] is A-375. Briefly: Inhibition of AKT phosphorylation in human A-375 cells assessed as change in phosphorylated Akt level at 10 uM for 30 minutes in presence of PDGF by western blot analysis relative to control. More on the design: scale not given: the % may be the effect or the level left. The data set is classed as cell-based. A digest of the protocol:
as §3

The target in data set [14] is Phosphatidylinositol 4,5-bisphosphate 3-kinase catalytic subunit alpha isoform (Homo sapiens, UniProt P42336). The experiment in a line: Inhibition of human PI3Kalpha by TR-FRET based Adapta assay.
Data set [15] has as its system Mus musculus. Briefly: Antitumor activity against JAK2V6175 transgenic myelofibrosis C57BL/6 mouse cancer model assessed as reduction in spleen weight at 325 mg/kg, po administered daily for 5 days. Also noted: scale not given: the % may be the effect or the level left. Particulars: time 5 day.
The subject of data set [16] is D54 cell line. The experiment in a line: Inhibition of AKT phosphorylation in human D-54 cells assessed as change in phosphorylated Akt level at 10 uM for 30 minutes in presence of PDGF by western blot analysis relative to control. More on the design: scale not given: the % may be the effect or the level left. The data set is classed as cell-based. The gist of the method: as §3

Data set [17] in a line: Drug concentration in JAK2V6175 transgenic myelofibrosis C57BL/6 mouse bone marrow at 325 mg/kg, po measured after 4 hrs by LC-MS/MS analysis. The data set is classed as ADME, organism-based. The note with it: read-out: Ct. A digest of the protocol: as §2
Data set [18] has as its system A-375. The experiment in a line: Inhibition of ERK phosphorylation in human A-375 cells assessed as change in phosphorylated ERK level at 10 uM for 30 minutes in presence of PDGF by western blot analysis relative to control. It is filed as cell-based. More on the design: scale not given: the % may be the effect or the level left. A digest of the protocol: as §3

The nature of data set [19]: Drug concentration in JAK2V6175 transgenic myelofibrosis C57BL/6 mouse spleen at 325 mg/kg, po measured after 4 hrs by LC-MS/MS analysis. The note with it: read-out: Ct. The data set is classed as ADME, organism-based. A digest of the protocol:
as §2

Data set [20] concerns Spleen. Briefly: Effect of PI3K signalling pathway in JAK2V6175 transgenic myelofibrosis C57BL/6 mouse spleen assessed as reduction in AKT phosphorylation at 325 mg/kg, po administered daily for 5 days by flow cytometry analysis. Particulars: time 5.0 day. The data set is classed as functional, organism-based. A digest of the protocol:
(§4)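 JAK2V617F bone-marrow-transplant MF mice were dosed 325 mg/kg orally daily for 5 days, then sacrificed. Isolated cells stained intracellularly with APC-conjugated anti-pAKT (S473) or anti-pERK1/2 (T202/Y204). Mean fluorescence intensity measured by flow cytometry. Vehicle n=6, treated n=4; mean ± s.e.m., Welch's t-test.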

Data set [21] deals with SET2. Briefly: Inhibition of ERK phosphorylation in human SET2 cells assessed as change in phosphorylated ERK level at 10 uM for 30 minutes in absence of PDGF by western blot analysis relative to control. Also noted: scale not given: the % may be the effect or the level left.
Data set [22] can be described thus: Drug metabolism in JAK2V6175 transgenic myelofibrosis C57BL/6 mouse bone marrow at 325 mg/kg, po assessed as metabolite formation measured after 4 hrs by LC-MS/MS analysis. The note with it: in vivo. The data set is classed as ADME, organism-based. The gist of the method:
as §2

The test system of data set [23] is Spleen. The experiment in a line: Effect of MAPK signalling pathway in JAK2V6175F transgenic myelofibrosis C57BL/6 mouse spleen assessed as reduction in ERK1/2 phosphorylation at 325 mg/kg, po daily for 5 days by flow cytometry analysis. It is filed as functional, organism-based. Particulars: time 5.0 day. The gist of the method:
as §4

Data set [24] relates to SET2. Briefly: Inhibition of AKT phosphorylation in human SET2 cells assessed as change in phosphorylated Akt level at 10 uM for 30 minutes in absence of PDGF by western blot analysis relative to control. Also noted: scale not given: the % may be the effect or the level left.
The subject of data set [25] is Spleen. Briefly: Effect of MAPK signalling pathway in JAK2V6175 transgenic myelofibrosis C57BL/6 mouse spleen assessed as reduction in […] phosphorylation at 325 mg/kg, po administered daily for 5 days by flow cytometry analysis. Particulars: time 5.0 day. The data set is classed as functional, organism-based. The gist of the method:
as §4

The nature of data set [26]: Drug metabolism in JAK2V6175 transgenic myelofibrosis C57BL/6 mouse spleen at 325 mg/kg, po assessed as metabolite formation measured after 4 hrs by LC-MS/MS analysis. It is filed as ADME, organism-based. The note with it: in vivo. A digest of the protocol:
as §2

The source made the active and inactive calls. The rule behind the calls is not given here.

Chain of Phosphatidylinositol 4,5-bisphosphate 3-kinase catalytic subunit gamma isoform (P48736 whole entry, canonical isoform): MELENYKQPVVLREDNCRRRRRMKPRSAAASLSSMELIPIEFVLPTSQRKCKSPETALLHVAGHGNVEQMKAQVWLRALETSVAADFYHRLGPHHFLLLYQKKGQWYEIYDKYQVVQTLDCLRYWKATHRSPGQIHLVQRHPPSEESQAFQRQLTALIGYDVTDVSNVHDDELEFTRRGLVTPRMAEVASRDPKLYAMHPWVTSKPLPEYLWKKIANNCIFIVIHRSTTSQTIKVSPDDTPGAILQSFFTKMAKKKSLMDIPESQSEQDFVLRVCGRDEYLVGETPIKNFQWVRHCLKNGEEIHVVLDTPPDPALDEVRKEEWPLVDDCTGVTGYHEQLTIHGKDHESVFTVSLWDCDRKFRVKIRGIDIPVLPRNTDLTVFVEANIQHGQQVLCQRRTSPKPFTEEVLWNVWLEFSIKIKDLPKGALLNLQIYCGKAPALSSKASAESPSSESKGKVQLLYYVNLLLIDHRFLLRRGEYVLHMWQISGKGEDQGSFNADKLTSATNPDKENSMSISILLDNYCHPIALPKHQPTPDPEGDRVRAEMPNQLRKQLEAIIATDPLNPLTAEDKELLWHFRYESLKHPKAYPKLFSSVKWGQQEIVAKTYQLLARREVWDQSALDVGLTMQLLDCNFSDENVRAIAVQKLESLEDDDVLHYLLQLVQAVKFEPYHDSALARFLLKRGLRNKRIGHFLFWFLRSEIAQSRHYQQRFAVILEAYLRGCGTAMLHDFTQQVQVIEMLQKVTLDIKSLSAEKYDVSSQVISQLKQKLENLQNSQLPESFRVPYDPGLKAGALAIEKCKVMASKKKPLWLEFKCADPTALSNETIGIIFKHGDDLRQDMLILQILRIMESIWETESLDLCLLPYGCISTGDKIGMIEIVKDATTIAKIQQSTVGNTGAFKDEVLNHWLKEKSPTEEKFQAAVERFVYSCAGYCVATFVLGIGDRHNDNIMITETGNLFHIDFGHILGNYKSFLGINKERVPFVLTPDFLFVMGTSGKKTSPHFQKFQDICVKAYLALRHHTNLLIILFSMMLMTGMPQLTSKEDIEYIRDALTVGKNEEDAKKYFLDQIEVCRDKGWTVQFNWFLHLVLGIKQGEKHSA
Chain of Dual specificity mitogen-activated protein kinase kinase 1 (Q02750 whole entry): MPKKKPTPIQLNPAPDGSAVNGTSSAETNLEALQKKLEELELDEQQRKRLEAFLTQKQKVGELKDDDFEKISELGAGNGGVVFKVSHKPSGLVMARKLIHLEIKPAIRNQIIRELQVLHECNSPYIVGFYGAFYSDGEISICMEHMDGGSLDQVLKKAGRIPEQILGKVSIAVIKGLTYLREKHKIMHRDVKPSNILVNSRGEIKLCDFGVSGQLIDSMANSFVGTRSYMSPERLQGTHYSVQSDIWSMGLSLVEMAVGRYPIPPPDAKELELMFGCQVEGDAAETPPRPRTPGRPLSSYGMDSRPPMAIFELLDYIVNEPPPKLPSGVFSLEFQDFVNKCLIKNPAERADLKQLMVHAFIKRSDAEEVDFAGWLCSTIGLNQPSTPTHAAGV
Chain of Phosphatidylinositol 4,5-bisphosphate 3-kinase catalytic subunit beta isoform (P42338 whole entry, canonical isoform): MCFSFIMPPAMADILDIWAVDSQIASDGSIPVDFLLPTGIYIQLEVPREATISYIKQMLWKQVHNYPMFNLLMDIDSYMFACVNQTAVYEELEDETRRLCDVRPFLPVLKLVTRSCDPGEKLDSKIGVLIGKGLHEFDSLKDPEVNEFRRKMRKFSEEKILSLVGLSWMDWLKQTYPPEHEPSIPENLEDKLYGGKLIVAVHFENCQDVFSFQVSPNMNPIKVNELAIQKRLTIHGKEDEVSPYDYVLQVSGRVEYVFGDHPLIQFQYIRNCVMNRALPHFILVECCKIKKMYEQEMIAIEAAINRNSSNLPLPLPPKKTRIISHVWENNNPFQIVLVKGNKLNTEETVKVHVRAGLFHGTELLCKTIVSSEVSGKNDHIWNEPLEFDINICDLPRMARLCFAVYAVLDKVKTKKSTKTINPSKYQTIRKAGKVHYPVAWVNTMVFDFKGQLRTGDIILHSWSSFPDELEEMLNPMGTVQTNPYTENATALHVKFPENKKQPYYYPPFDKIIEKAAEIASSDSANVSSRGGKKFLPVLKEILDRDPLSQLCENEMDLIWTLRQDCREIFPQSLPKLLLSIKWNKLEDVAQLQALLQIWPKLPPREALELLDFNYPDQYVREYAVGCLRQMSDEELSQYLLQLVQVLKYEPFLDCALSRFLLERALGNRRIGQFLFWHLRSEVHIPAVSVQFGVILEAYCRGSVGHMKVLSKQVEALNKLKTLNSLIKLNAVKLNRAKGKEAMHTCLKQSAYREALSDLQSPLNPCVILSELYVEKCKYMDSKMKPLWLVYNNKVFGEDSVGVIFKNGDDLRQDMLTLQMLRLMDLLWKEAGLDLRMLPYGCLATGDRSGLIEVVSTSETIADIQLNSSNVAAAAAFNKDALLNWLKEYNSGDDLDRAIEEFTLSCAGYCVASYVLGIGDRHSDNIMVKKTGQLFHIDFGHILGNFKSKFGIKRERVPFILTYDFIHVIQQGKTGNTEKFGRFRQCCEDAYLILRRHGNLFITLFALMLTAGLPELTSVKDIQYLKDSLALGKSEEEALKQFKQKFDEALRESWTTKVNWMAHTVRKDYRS
Chain of Phosphatidylinositol 4,5-bisphosphate 3-kinase catalytic subunit alpha isoform (P42336 whole entry, canonical isoform): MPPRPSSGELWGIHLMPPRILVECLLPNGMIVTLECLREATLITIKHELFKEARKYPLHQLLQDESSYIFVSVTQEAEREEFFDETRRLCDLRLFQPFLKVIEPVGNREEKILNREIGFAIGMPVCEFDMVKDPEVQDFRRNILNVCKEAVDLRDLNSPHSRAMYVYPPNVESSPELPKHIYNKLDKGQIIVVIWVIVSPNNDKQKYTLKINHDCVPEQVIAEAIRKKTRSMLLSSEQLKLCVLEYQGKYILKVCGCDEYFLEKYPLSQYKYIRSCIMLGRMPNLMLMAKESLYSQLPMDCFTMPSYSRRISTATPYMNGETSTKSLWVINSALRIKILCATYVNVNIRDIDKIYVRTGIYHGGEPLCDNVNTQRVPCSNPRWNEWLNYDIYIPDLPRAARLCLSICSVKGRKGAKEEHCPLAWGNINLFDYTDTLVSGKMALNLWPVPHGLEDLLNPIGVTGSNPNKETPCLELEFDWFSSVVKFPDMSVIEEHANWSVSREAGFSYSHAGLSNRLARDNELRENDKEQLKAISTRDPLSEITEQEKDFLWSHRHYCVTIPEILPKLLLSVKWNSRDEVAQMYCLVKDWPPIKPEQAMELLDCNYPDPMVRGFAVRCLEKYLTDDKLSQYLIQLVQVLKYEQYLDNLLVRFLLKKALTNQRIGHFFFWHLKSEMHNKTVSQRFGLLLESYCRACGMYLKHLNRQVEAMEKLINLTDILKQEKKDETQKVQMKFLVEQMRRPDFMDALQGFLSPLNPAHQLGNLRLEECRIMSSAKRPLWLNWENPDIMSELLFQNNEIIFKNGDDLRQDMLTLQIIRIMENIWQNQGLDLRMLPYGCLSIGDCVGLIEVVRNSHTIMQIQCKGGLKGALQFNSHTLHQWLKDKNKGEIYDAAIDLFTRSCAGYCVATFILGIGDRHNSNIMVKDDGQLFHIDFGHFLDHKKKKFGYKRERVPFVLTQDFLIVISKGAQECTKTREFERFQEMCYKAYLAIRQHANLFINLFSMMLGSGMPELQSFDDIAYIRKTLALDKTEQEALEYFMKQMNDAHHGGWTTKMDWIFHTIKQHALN

In general, IC50 refers to the midpoint of a concentration-inhibition curve. Take `O=C(NOCCOCCOCCOCCNc1nc(N2CCOCC2)nc(-n2c(C(F)F)nc3ccccc32)n1)c1ccc(F)c(F)c1Nc1ccc(I)cc1F`: the IC50 amounted to 236 nM in data set [1]; 2740 nM in [3]; 10.7 µM in data set [4]; 17.3 µM in data set [6]; 10.7 µM in data set [8]; 1540 nM in [9]. Moreover, the figures for the IC50 in data set [11] and in [14] were 124 nM and 130 nM, respectively. For the same molecule, the inhibition entry in data set [2], in data set [20], in data set [23] and in data set [25] was “Active” in each case. For the same molecule, the concentration at 4 h in [5], in data set [17] and in data set [19] was 2000 ng/g in each case. Besides, the Drug metabolism entry in [7], in data set [22] and in [26] was “Metabolite_Detected” each time. In addition, the Activity stood at 66.4% in data set [10]; 23.7% in data set [13]; 35% in data set [15]; 22.5% in data set [16]; 85.5% in [18]; 76.8% in [21]. The Activity in data set [24] turned out to be 28.9%. For the same molecule, the outcome in data set [12] was Active.

As to `O=C(NOCCOCCOCCOCCN(CCO)c1nc(N2CCOCC2)nc(-n2c(C(F)F)nc3ccccc32)n1)c1ccc(F)c(F)c1Nc1ccc(I)cc1F`, the inhibition result in data set [2], in [20], in data set [23] and in data set [25] was “Active” in each case. The IC50 came to 8.5 µM in data set [4], 9.9 µM in [6] and 7 µM in data set [8]. Besides, the concentration at 4 h in data set [5], in [17] and in data set [19] was 2000 ng/g in each case. Further, the Drug metabolism result in [7], in data set [22] and in [26] was “Metabolite_Detected” throughout. Moreover, the Activity in data set [10] is 87.3%; in [13], 70.8%; in [15], 53%; in data set [16] it was 65.3%; in data set [18] it was 96%; in [21] it was 90%. Also, the Activity in [24] is 54.8%. Further, the result in data set [12] was Active.

The values are drawn from ChEMBL document CHEMBL5046229 (Eur J Med Chem, 2022).
